Bioassay records: PubChem BioAssay, several laboratories
The list is not random: actives were taken first. Their share in the collection is about 1.2%.
HCV core dimer – inhibitors of HCV core protein dimerization, primary screen, biochemical, TR-FRET, high-throughput; inhibition, % at 5 µM; TR-FRET GST/Flag-core106 dimerization, 1536-well; AID 1899, 2009; actives 0.33% (n = 300,000);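 active = inhibition above the mean of all tested compounds plus 3 SD, set per screening campaign, cut at about 45% in these data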
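Assay system: tagged HCV core106 pair (GST and Flag); medium: KF-containing HEPES buffer, pH 7.45, DTT, CHAPS, BSA; also added: Eu donor and XL665 acceptor anti-tag antibodies; dosing: 5 µM single dose; timing: compound-protein-antibody incubation 4 h at 22.5 °C; signal: TR-FRET 671 and 617 nm emission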
GC-B act – human GC-B receptor activators, primary screen, HEK293 GC-B cells, cGMP TR-FRET, EC30 CNP; Atrial natriuretic peptide receptor 2 (Homo sapiens), P20594; 0% at EC30 CNP, 100% saturating CNP; activation, % at 10 µM; actives 0.11% (n = 370,000); AID 1920062, 2024;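 active = activation at 10 µM reaching about 35% in either raw or pattern-adjusted values, limit read from the data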
NPR1 activator – GC-A stimulated cGMP production enhancers – HEK293 GC-A cells, cGMP TR-FRET, EC30 ANP, primary screen | Atrial natriuretic peptide receptor 1 (Homo sapiens), P16066 | 0% at EC30 ANP, 100% saturating ANP | activation, % at 10 µM | actives 0.14% (n = 370,000) | AID 1671463, 2021; in the data active = activation above about 40%
Fh CTSL1 inh – Fasciola hepatica cathepsin L1 inhibitors, primary screen, counter-screen for PFM18AAP inhibitor project, biochemical, QFRET, fluorogenic peptide substrate; recombinant F. hepatica cathepsin L1, Z-Leu-Arg-MCA fluorescence; inhibition, % at 5.96 µM; actives 0.49% (n = 300,000); AID 1906, 2009;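 active = inhibition above the mean of all tested compounds plus 3 SD, set per screening campaign, cut at about 17% in these data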;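 also: 0% = plate median of test compound wells and 100% = 1 µM Z-Phe-Ala-diazomethylketone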
ASAP1 inh – inhibitors of human ASAP1 ArfGAP activity, primary screen, biochemical, fluorescence polarization. Arf-GAP with SH3 domain, ANK repeat and PH domain-containing protein 1 (Homo sapiens), …. ASAP1-stimulated ARF1 GTP hydrolysis, GDP FP detection. inhibition, % at 16.5 µM. actives 0.19% (n = 360,000); in the data active = inhibition above about 25%;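 also: 0% = vehicle with enzyme and substrate and 100% = no enzyme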
ARFGAP1 inhibitor – inhibitors of rat ARFGAP1 GAP activity, primary screen, biochemical, fluorescence polarization, GDP tracer | Arfgap1-stimulated ARF1 GTP hydrolysis, GDP FP detection | ADP-ribosylation factor GTPase-activating protein 1 (Rattus norvegicus), Q62848 | inhibition, % at 16.5 µM | actives 0.26% (n = 360,000);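 active = inhibition above a per-plate limit, mean inhibition of low control wells plus 3 SD, cut at about 25% in these data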;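 also: 0% = DMSO wells with enzyme and 100% = wells lacking Arfgap1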
Target sequence (Q62848 1-136 limits assumed): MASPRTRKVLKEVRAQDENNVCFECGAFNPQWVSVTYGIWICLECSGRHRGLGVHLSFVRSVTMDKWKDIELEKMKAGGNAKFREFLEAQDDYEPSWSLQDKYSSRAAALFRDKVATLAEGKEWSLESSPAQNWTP
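Material: rat Arfgap1 catalytic domain, aa 1-136; also added: human ARF1(Δ1-17)-GTP substrate; compound dosing: one concentration, 16.5 µM, DMSO 1.26%; incubation: GTP hydrolysis reaction 2 h at 25 °C; measured by: Tracer-displacement fluorescence polarization with EDTA stop, 620/688 nm; evaluation: % inhibition from polarization; repeats: one replicate per compound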
ARFGAP1 confirm – ARFGAP1 inhibitor hit confirmation, biochemical, fluorescence polarization, triplicate | actives 30% (n = 890) | inhibition, % at 16.5 µM | shares compounds with ARFGAP1 inhibitor | ARFGAP1-stimulated ARF1 GTP hydrolysis, GDP tracer FP | AID 651608, 2012;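 active = average inhibition over triplicates above the hit cutoff set in the earlier primary screen, cut at about 25% in these data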;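 also: 0% = Arfgap1 plus ARF1-GTP with DMSO and 100% = wells lacking Arfgap1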
Target sequence (Q62848 whole entry, looked up): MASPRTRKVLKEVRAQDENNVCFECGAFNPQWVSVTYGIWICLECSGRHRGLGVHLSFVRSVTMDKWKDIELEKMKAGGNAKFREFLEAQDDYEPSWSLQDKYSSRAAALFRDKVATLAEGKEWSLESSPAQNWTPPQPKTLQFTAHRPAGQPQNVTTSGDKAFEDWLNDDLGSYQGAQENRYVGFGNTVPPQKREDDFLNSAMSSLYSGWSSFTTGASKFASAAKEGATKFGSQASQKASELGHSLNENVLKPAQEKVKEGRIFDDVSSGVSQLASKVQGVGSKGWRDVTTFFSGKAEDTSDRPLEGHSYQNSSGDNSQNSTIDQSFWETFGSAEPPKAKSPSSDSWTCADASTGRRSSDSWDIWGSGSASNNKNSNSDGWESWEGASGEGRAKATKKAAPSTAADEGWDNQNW
Numbers without * were called inactive; x = no result shown; ! = not active in a repeat.

SMILES	HCV core dimer	GC-B act	NPR1 activator	Fh CTSL1 inh	ASAP1 inh	ARFGAP1 inhibitor	ARFGAP1 confirm
O=C1c2c(O)ccc(O)c2C(=O)c2c(NCCNCCO)ccc(NCCNCCO)c21	-17.8	-40.4	-27.6	4.0	21.1	25.1*!	56.1*
Cc1cccc(Cn2cc(/C=C/[N+](=O)[O-])c3ccccc32)c1	4.6	-15.3	-22.5	-2.2	4.4	-3.8	x
CC1=CC(C)(C)NC(=O)N1c1ccc(C)cc1	2.3	1.8	1.2	4.4	16.6	4.3	x
O=C(NCc1ccccc1)c1cccnc1N1CCOCC1	-3.0	0.8	2.6	-5.5	7.9	-5.1	x
COc1cc(-c2noc(C)c2C(=O)NCC[C@@H]2CCCN2C)cc(OC)c1OC	x	-21.4	-21.5	x	6.3	-1.7	x
COc1ccc(OC)c([N+](=O)[O-])c1C(N)=O	-1.1	9.0	-2.1	2.3	8.0	25.7*	-4.6
COc1ccc2nc(/C=N/NC(=O)[C@H](CCSC)NC(=O)OC(C)(C)C)ccc2c1	9.2	-2.6	-3.1	0.7	10.7	26.7*	1.1
O=[N+]([O-])c1ccc(OC2OCC(O)C(O)C2O)cc1 (stereo not given)	x	-2.1	-0.5	x	0.7	9.0	x
CC[C@H](CO)Oc1cc(NCc2cccc(N)c2)c2ncn(C(C)C)c2c1	x	-0.7	0.7	x	3.2	27.4*	2.7
Cn1c(=O)c2c(nc(CN3CCN(CCO)CC3)n2CCc2ccccc2)n(C)c1=O	-9.4	5.2	-0.1	-3.0	-5.4	3.6	x
O=C(COC(=O)CSc1ccc([N+](=O)[O-])cc1)NCc1cccs1	-4.2	-7.5	0.7	18.3*	6.7	26.4*	8.9
COC1=CC(=O)CC(C)C12Oc1cc(OC)cc(OC)c1C2=O (stereo not given)	0.8	-1.4	3.2	4.1	-3.1	5.9	x
O=C(CN1CCCc2ccccc21)NC(=O)NCc1ccco1	1.2	4.3	-2.3	-3.3	12.1	-6.0	x
O=C(NCc1cccs1)c1cc2c(s1)-c1ccccc1OC2	-4.1	0.8	6.0	2.1	4.3	47.0*	46.6*
c1cc2c3c(cccc3c1)NC1(CCCCC1)N2	34.4	-3.4	6.2	-0.4	-2.6	14.3	x
CCN(CC)CCNC(=O)c1ccc(NC(=O)c2cn(-c3ccccc3)nc2-c2cccs2)cc1	-15.5	-15.9	-21.5	9.2	13.9	39.0*	55.9*
COc1ccc(N(C(=O)c2ccco2)C(C(=O)NC2CCCC2)c2cccnc2)c(OC)c1 (stereo not given)	-1.8	0.5	1.0	1.2	-7.1	25.9*	8.2
O=C(NCc1ccccc1)[C@H]1CCCN1C(=O)[C@H]1CCCN1C(=O)c1ccccc1C(F)(F)F	x	0.3	-1.1	x	-4.3	1.5	x
CCCc1ccc(Oc2cn[nH]c2-c2ccc(O)cc2O)cc1	1.4	1.4	40.1*	2.1	14.8	29.9*	18.4
CCn1c(COc2cc(C)ccc2C(C)C)nnc1SCC(=O)Nc1nccs1	1.0	3.2	-9.0	0.5	-6.3	24.7*	-5.3
Cc1ccc(-n2nc3c(=O)n(CC(=O)NCc4ccccn4)nc(C)c3c2C)cc1	-2.2	-4.5	-0.4	-0.7	-1.2	-3.1	x
CC[C@@]1(O)C(=O)OCc2c1cc1n(c2=O)Cc2cc3c(N)cccc3nc2-1	-8.8	-2.5	-5.6	1.6	17.9	2.2	x
Cc1c(C)c2ccc(OCC(=O)NCCc3c[nH]c4ccccc34)c(C)c2oc1=O	2.5	-1.0	-3.7	-1.4	14.6	25.3*	6.5
Cc1cccc(NC(=O)C2(c3cccs3)CCOCC2)c1	2.1	-6.8	-19.6	1.4	-12.3	34.8*	4.3
CN(C)/C=C/C1=C([N+](=O)[O-])C(c2cccc([N+](=O)[O-])c2)NC(=O)N1 (stereo not given)	-1.6	6.9	1.7	1.9	-2.9	27.9*	4.0
O=C(Nc1ccc(CN2CCOCC2)cc1)c1ccc(-c2cc(Cl)ccc2Cl)o1	8.7	6.5	2.0	1.9	12.9	36.8*	25.3*
O=C(Nc1nc(-c2ccccn2)cs1)c1cc2ccccc2o1	4.3	-1.4	-5.5	-1.1	11.1	-8.9	x
COc1cccc(OCCCCN2CC(C)OC(C)C2)c1 (stereo not given)	-1.7	0.8	-1.9	-4.0	-3.4	-0.8	x
CC(=O)Nc1cc(-c2cccc(CO)c2)cn2c(-c3ccc(C(C)=O)cc3)cnc12	x	27.5	0.3	x	2.8	-10.7	x
Cc1noc(NS(=O)(=O)c2ccc(NC(=O)c3ccc(OC(C)C)cc3)cc2)c1C	2.2	-4.3	0.0	4.8	-3.8	3.2	x
